ChEMBL document CHEMBL1135477, “Antifungal agents. 10. New derivatives of 1-[(aryl)[4-aryl-1H-pyrrol-3-yl]methyl]-1H-imidazole, synthesis, anti-candida activity, and quantitative structure-analysis relationship studies” (J Med Chem, 2002)
Values after ≈ are worked out from the molar mass of the structure shown.

How the values were obtained:
Format in all cases: functional
Candida albicans [1] = assay: In vitro antifungal activity against 40 strains of Candida albicans at pH 5.8
Procedure, shortened: (§1)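 Broth serial-dilution MIC against 40 clinical C. albicans isolates from hospitalized patients, grown in Sabouraud broth at pH 7.2 or 5.8. Cells were pre-grown 18 h at 37 °C, inoculated at 10³/mL, and read at 24 h, 37 °C. Doubling dilutions ran 0.25–256 μg/mL from a DMSO/water solution. MIC was the lowest concentration with no visible growth against a DMSO/water blank.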

[2] = target: Lanosterol 14-alpha demethylase (Candida albicans (strain SC5314 / ATCC MYA-2876) (Yeast), UniProt P10613); assay: Anticandida activity- (MIC90 compound) / (MIC90 bifonazole)
Candida albicans [3] = assay: TIn vitro antifungal activity against 40 strains of Candida albicans at pH 5.8; (range is from 4 to 64); procedure, shortened: as §1
Candida albicans [4] = assay: In vitro antifungal activity against 40 strains of Candida albicans at pH 7.2; procedure, shortened: as §1
Candida albicans [5] = assay: IIn vitro antifungal activity against 40 strains of Candida albicans at pH 7.2; minimum inhibitory concentration (range is from 2 to 64); procedure, shortened: as §1
Candida [6] = assay: Tested in vitro for antifungal activity against Candida species. at pH 5.8 (percent of resistant species at 256 ug/mL)
Procedure, shortened: (§2)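 Broth serial-dilution test in Sabouraud broth at pH 7.2 or 5.8, against 3 fresh clinical non-albicans isolates (two C. glabrata, one C. krusei). Inocula were 10³/mL, pre-grown 18 h at 37 °C. Compound was twofold-diluted over 0.25–256 µg/mL and read at 24 h, 37 °C for visible growth.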

Candida [7] = assay: Tested In vitro for antifungal activity against Candida species. at pH 7.2; (range is from 1 to 32)
Procedure, shortened: (§3)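 Liquid serial-dilution MIC against 3 freshly isolated clinical Candida strains (two C. glabrata, one C. krusei) in Sabouraud broth at pH 7.2 or 5.8. Inoculum was 10³/mL after 18 h pre-culture at 37 °C, read at 24 h, 37 °C. Range was 0.25–256 μg/mL. Endpoint was no visible growth versus a DMSO/water blank.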

Candida albicans [8] = assay: In vitro antifungal activity against 40 strains of Candida albicans at pH 7.2; (percent of resistant species at 256 ug/mL)
Procedure, shortened: (§4)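 Broth serial-dilution test in Sabouraud broth at pH 7.2 or 5.8, against 40 fresh clinical C. albicans isolates from hospitalized patients. Inocula were 10³/mL, pre-grown 18 h at 37 °C in Sabouraud dextrose broth. Compound from a DMSO/water stock was twofold-diluted over 0.25–256 µg/mL. Visible growth was read at 24 h, 37 °C.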

Candida albicans [9] = assay: In vitro antifungal activity against 40 strains of Candida albicans at pH 5.8; (percent of resistant species at 256 ug/mL); procedure, shortened: as §4
Candida [10] = assay: Tested in vitro for antifungal activity against Candida species. at pH 5.8 (range is from 8 to 256); procedure, shortened: as §3
Candida [11] = assay: Tested In vitro for antifungal activity against Candida species. at pH 7.2; (percent of resistant species at 256 ug/mL); procedure, shortened: as §2
Candida [12] = assay: Tested In vitro for antifungal activity against Candida species. at pH 7.2; procedure, shortened: as §3
Candida [13] = assay: Tested in vitro for antifungal activity against Candida species. at pH 5.8; procedure, shortened: as §3
Candida albicans [14] = assay: In vitro antifungal activity against 40 strains of Candida albicans at pH 5.8; (range is from 4 to 64); procedure, shortened: as §1
Candida albicans [15] = assay: IIn vitro antifungal activity against 40 strains of Candida albicans at pH 7.2; minimum inhibitory concentration (range is from 2 to 128); procedure, shortened: as §1
Candida [16] = assay: Tested in vitro for antifungal activity at pH 7.2 (percent of resistant species at 256 ug/mL)
Procedure, shortened: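 Sabouraud broth serial-dilution test (0.25–256 µg/mL, 10³/mL inocula, 24 h at 37 °C), run at the stated pH on clinical isolates: 40 C. albicans and 3 Candida spp. (two C. glabrata, one C. krusei).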

Candida [17] = assay: Tested In vitro for antifungal activity against Candida species. at pH 7.2; (range is from 8 to 256); procedure, shortened: as §3
Candida [18] = assay: Tested in vitro for antifungal activity against Candida species. at pH 5.8 (value ranges from 16 to 128); procedure, shortened: as §3
Candida [19] = assay: Tested In vitro for antifungal activity against Candida species. at pH 7.2 (percent of resistant species at 256 ug/mL); procedure, shortened: as §2
Candida albicans [20] = assay: In vitro antifungal activity against 40 strains of Candida albicans at pH 7.2; value ranges from 128 to >256; procedure, shortened: as §1
Candida albicans [21] = assay: In vitro antifungal activity against 40 strains of Candida albicans at pH 5.8 (percent of resistant species at 256 ug/mL); procedure, shortened: as §4
Candida albicans [22] = assay: In vitro antifungal activity against 40 strains of Candida albicans at pH 5.8; value ranges from 256 to >256; procedure, shortened: as §1
Candida albicans [23] = assay: In vitro antifungal activity against Candida albicans (40 strains) at pH 7.2; (percent of resistant species at 256 ug/mL); procedure, shortened: as §4
Candida albicans [24] = assay: In vitro antifungal activity against 40 strains of Candida albicans at pH 7.2; minimum inhibitory concentration (range is from 1 to 32); procedure, shortened: as §1
Candida [25] = assay: Tested In vitro for antifungal activity against Candida species. at pH 7.2; (range is from 2 to 32); procedure, shortened: as §3
Candida albicans [26] = assay: In vitro antifungal activity against 40 strains of Candida albicans at pH 5.8; (range is from 0.25 to 64); procedure, shortened: as §1
Candida [27] = assay: Tested in vitro for antifungal activity against Candida species. at pH 5.8 (range is from 4 to 16); procedure, shortened: as §3

Chain of Lanosterol 14-alpha demethylase (P10613 whole entry): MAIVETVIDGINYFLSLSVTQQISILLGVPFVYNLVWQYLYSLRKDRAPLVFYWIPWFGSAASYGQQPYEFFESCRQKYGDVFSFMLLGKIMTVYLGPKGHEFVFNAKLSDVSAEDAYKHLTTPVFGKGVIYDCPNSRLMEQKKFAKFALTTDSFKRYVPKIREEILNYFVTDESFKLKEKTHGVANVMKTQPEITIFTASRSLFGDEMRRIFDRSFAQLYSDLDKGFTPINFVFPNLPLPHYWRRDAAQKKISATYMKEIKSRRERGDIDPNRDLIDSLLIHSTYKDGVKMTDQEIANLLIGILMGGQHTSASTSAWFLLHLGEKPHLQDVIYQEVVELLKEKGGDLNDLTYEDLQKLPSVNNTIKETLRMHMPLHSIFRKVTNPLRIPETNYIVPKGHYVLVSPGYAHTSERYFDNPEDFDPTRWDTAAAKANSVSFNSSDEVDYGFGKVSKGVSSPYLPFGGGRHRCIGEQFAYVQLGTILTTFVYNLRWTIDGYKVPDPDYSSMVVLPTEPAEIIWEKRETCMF

Compound	MIC (Candida albicans [1]) [µg/mL]	MIC50 (Candida albicans [1]) [µg/mL]	MIC90 (Candida albicans [1]) [µg/mL]	Ratio [2]	MIC (Candida albicans [4]) [µg/mL]	MIC50 (Candida albicans [4]) [µg/mL]	MIC90 (Candida albicans [4]) [µg/mL]	Resistance (Candida [6]) [%]	Resistance (Candida albicans [8]) [%]	Resistance (Candida albicans [9]) [%]	Resistance (Candida [11]) [%]	MIC (Candida [12]) [µg/mL]	MIC50 (Candida [12]) [µg/mL]	MIC90 (Candida [12]) [µg/mL]	MIC (Candida [13]) [µg/mL]	MIC50 (Candida [13]) [µg/mL]	MIC90 (Candida [13]) [µg/mL]	further results
N#Cc1ccc(-c2c[nH]cc2[C@H](c2ccc(Cl)cc2Cl)n2ccnc2)cc1	41.3 (≈ 105 µM)	8 (≈ 20.3 µM)	32 (≈ 81.4 µM)	6.3	13.2 (≈ 33.6 µM)	8 (≈ 20.3 µM)	32 (≈ 81.4 µM)	0	0	0	0	32.4 (≈ 82.4 µM)	16 (≈ 40.7 µM)	64 (≈ 163 µM)	58 (≈ 147 µM)	64 (≈ 163 µM)	256 (≈ 651 µM)	Range (Candida albicans [3]): 64 µg/mL; Range (Candida albicans [5]): 64 µg/mL; Range (Candida [7]): 32 µg/mL; Range (Candida [10]): 256 µg/mL
Clc1ccc([C@H](c2c[nH]cc2-c2ccc(-c3ccccc3)cc2)n2ccnc2)c(Cl)c1	10.1 (≈ 22.6 µM)	8 (≈ 18 µM)	8 (≈ 18 µM)	5.6	14.9 (≈ 33.5 µM)	8 (≈ 18 µM)	8 (≈ 18 µM)	–	0	0	–	90.6 (≈ 204 µM)	8 (≈ 18 µM)	256 (≈ 576 µM)	53.3 (≈ 120 µM)	16 (≈ 36 µM)	128 (≈ 288 µM)	Range (Candida albicans [14]): 64 µg/mL; Range (Candida albicans [15]): 128 µg/mL; % R (Candida [6]): 0%; Resistance (Candida [16]): 0%; Range (Candida [17]): 256 µg/mL; Range (Candida [18]): 128 µg/mL
CC(C)(C)c1ccc(-c2c[nH]cc2[C@@H](c2ccc(Cl)cc2Cl)n2ccnc2)cc1	256 (≈ 603 µM)	> 256	> 256	47	165 (≈ 388 µM)	> 256	> 256	100	–	–	–	–	> 256	> 256	–	> 256	> 256	Resistance (Candida [19]): 100%; Range (Candida albicans [20]): >256 µg/mL; Resistance (Candida albicans [21]): 97%; Range (Candida albicans [22]): >256 µg/mL; Resistance (Candida albicans [23]): 80%; Range (Candida [12]): >256 µg/mL; Range (Candida [13]): >256 µg/mL
Clc1ccc([C@H](c2c[nH]cc2-c2ccc(-n3cccc3)cc2)n2ccnc2)c(Cl)c1	3.95 (≈ 9.12 µM)	2 (≈ 4.62 µM)	4 (≈ 9.23 µM)	0.72	4.4 (≈ 10.2 µM)	2 (≈ 4.62 µM)	4 (≈ 9.23 µM)	0	0	0	0	14.1 (≈ 32.6 µM)	4 (≈ 9.23 µM)	32 (≈ 73.8 µM)	9.3 (≈ 21.5 µM)	8 (≈ 18.5 µM)	16 (≈ 36.9 µM)	Range (Candida albicans [24]): 32 µg/mL; Range (Candida [25]): 32 µg/mL; Range (Candida albicans [26]): 64 µg/mL; Range (Candida [27]): 16 µg/mL
